Source: ChEMBL document CHEMBL5032538, “Studies on the Importance of the 7α-, and 12α- hydroxyl groups of N-Aryl-3α,7α,12α-trihydroxy-5β-cholan-24-amides on their Antigermination Activity Against a Hypervirulent Strain of Clostridioides (Clostridium) difficile” (Bioorg Med Chem, 2021)

Columns and labels:
Type in all cases: functional
[1] = test system: Clostridioides difficile; test: Inhibition of Taurocholate-induced spore germination in Clostridioides difficile R20291 assessed as remaining germination activity at 125 uM in the presence of glycine measured every minute for 2 hrs relative to control
Procedure, shortened: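 Spores purified on a HistoDenz gradient, heat-activated at 68°C for 30 min, washed, then diluted to OD580 1.0 in 100 mM sodium phosphate pH 6.0 with 5 mg/ml sodium bicarbonate. Compound at 125 μM final, in triplicate, with 6 mM taurocholate and 12 mM glycine. OD580 read every minute for 2 h and normalized to time zero. Percent germination given with standard deviation.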

[2] = test system: Clostridioides difficile; test: Inhibition of Taurocholate-induced spore germination in Clostridioides difficile R20291 in the presence of glycine measured every minute for 2 hrs
Procedure, shortened: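 HistoDenz-purified spores were heat-activated at 68°C for 30 min and set to OD580 1.0 in 100 mM sodium phosphate pH 6.0 with 5 mg/ml bicarbonate. They were incubated with varied analog concentrations plus 6 mM taurocholate and 12 mM glycine. OD580 was read each minute for 2 h and normalized to t0. IC50 came from extent of germination plotted against log concentration.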

[3] = molecular target: Clostridioides difficile; test: Inhibition of Taurocholate-induced spore germination in Clostridioides difficile UK1 at […] by spectrophotometric method
[4] = molecular target: Clostridioides difficile; test: Inhibition of Taurocholate-induced spore germination in Clostridioides difficile 630 in presence of glycine measured every minute for 90 mins

COc1ccccc1NC(=O)CC[C@@H](C)[C@H]1CC[C@H]2[C@@H]3[C@@H](O)C[C@@H]4C[C@H](O)CC[C@]4(C)[C@H]3CC[C@]12C
Activity [1]: 100%

COc1ccccc1NC(=O)CC[C@@H](C)[C@H]1CC[C@H]2[C@@H]3CC[C@@H]4C[C@H](O)CC[C@]4(C)[C@H]3C[C@H](O)[C@]12C
Activity [1]: 0.4% | IC50 [2]: 2.4 µM

C[C@H](CCC(=O)O)[C@H]1CC[C@H]2[C@@H]3CC[C@@H]4C[C@H](O)CC[C@]4(C)[C@H]3CC[C@]12C [LITHOCHOLIC ACID]
Ki [3]: 104 µM

C[C@H](CCC(=O)Nc1cccc(F)c1)[C@H]1CC[C@H]2[C@@H]3[C@@H](O)C[C@@H]4C[C@H](O)CC[C@]4(C)[C@H]3CC[C@]12C
Activity [1]: 100%

C[C@H](CCC(=O)Nc1cccc(F)c1)[C@H]1CC[C@H]2[C@@H]3CC[C@@H]4C[C@H](O)CC[C@]4(C)[C@H]3CC[C@]12C
Activity [1]: 100%

C[C@H](CCC(=O)Nc1ccccc1)[C@H]1CC[C@H]2[C@@H]3[C@H](O)C[C@@H]4C[C@H](O)CC[C@]4(C)[C@H]3CC[C@]12C
Activity [1]: 14% | IC50 [2]: 4 µM

C[C@H](CCC(=O)O)[C@H]1CC[C@H]2[C@@H]3[C@H](O)C[C@@H]4C[C@H](O)CC[C@]4(C)[C@H]3CC[C@]12C [CHENODIOL]
Ki [3]: 378 µM

C[C@H](CCC(=O)Nc1cccc(S(=O)(=O)O)c1)[C@H]1CC[C@H]2[C@@H]3[C@H](O)C[C@@H]4C[C@H](O)CC[C@]4(C)[C@H]3C[C@H](O)[C@]12C
Ki [4]: 50 µM

C[C@H](CCC(=O)Nc1cccc(F)c1)[C@H]1CC[C@H]2[C@@H]3[C@H](O)C[C@@H]4C[C@H](O)CC[C@]4(C)[C@H]3CC[C@]12C
Activity [1]: 100%

COc1ccccc1NC(=O)CC[C@@H](C)[C@H]1CC[C@H]2[C@@H]3CC[C@@H]4C[C@H](O)CC[C@]4(C)[C@H]3CC[C@]12C
Activity [1]: 100%

C[C@H](CCC(=O)Nc1ccccc1)[C@H]1CC[C@H]2[C@@H]3CC[C@@H]4C[C@H](O)CC[C@]4(C)[C@H]3CC[C@]12C
Activity [1]: 100%

C[C@H](CCC(=O)O)[C@H]1CC[C@H]2[C@@H]3[C@@H](O)C[C@@H]4C[C@H](O)CC[C@]4(C)[C@H]3CC[C@]12C [URSODIOL]
Ki [3]: 213 µM

COc1ccccc1NC(=O)CC[C@@H](C)[C@H]1CC[C@H]2[C@@H]3[C@H](O)C[C@@H]4C[C@H](O)CC[C@]4(C)[C@H]3CC[C@]12C
Activity [1]: 31% | IC50 [2]: 6 µM

C[C@H](CCC(=O)Nc1ccccc1)[C@H]1CC[C@H]2[C@@H]3[C@@H](O)C[C@@H]4C[C@H](O)CC[C@]4(C)[C@H]3CC[C@]12C
Activity [1]: 57%

Cc1ccc(F)cc1NC(=O)CC[C@@H](C)[C@H]1CC[C@H]2[C@@H]3CC[C@@H]4C[C@H](O)CC[C@]4(C)[C@H]3CC[C@]12C
Activity [1]: 100%

Cc1ccc(F)cc1NC(=O)CC[C@@H](C)[C@H]1CC[C@H]2[C@@H]3[C@H](O)C[C@@H]4C[C@H](O)CC[C@]4(C)[C@H]3CC[C@]12C
Activity [1]: 66%

Cc1ccc(F)cc1NC(=O)CC[C@@H](C)[C@H]1CC[C@H]2[C@@H]3[C@@H](O)C[C@@H]4C[C@H](O)CC[C@]4(C)[C@H]3CC[C@]12C
Activity [1]: 100%

Cc1ccc(F)cc1NC(=O)CC[C@@H](C)[C@H]1CC[C@H]2[C@@H]3CC[C@@H]4C[C@H](O)CC[C@]4(C)[C@H]3C[C@H](O)[C@]12C
Activity [1]: 65%

C[C@H](CCC(=O)Nc1ccccc1)[C@H]1CC[C@H]2[C@@H]3CC[C@@H]4C[C@H](O)CC[C@]4(C)[C@H]3C[C@H](O)[C@]12C
Activity [1]: 3% | IC50 [2]: 1.3 µM

C[C@H](CCC(=O)Nc1cccc(F)c1)[C@H]1CC[C@H]2[C@@H]3CC[C@@H]4C[C@H](O)CC[C@]4(C)[C@H]3C[C@H](O)[C@]12C
Activity [1]: 59%
